Screens from PubChem BioAssay.
This is a sample that favours compounds with a hit; in the whole collection about 2.6% have one here.
rRNA inh HTS = reduced GFP signal of wild-type E. coli, primary screen, bacterial rRNA inhibitor project, GFP/RFP fluorescence, OD600, single point. E. coli WT GFP vs humanized-ribosome RFP mutants, 24 h; hits give low values; DMSO median 0, no signal -100. GFP signal change (wild-type ribosome), % (no concentration beside the values). 1.6% of 350,000 active;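 active means significant combined selectivity score with lowered wild-type GFP, culture density cut under 30%, mutant RFP and density less affected; inactive means any of these conditions unmet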
Env fusion inh = inhibitors of HIV-1 Env-driven cell-cell fusion, primary screen, HeLa-JRFL effector, CEM21 target cells, luciferase; inhibition, % at 12.3 µM; AID 651610, 2012; 1.1% of 360,000 active;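 active means mean replicate inhibition score of at least 50 and every replicate individually at or above 50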
FN deposit inh = inhibitors of fibronectin matrix deposition, primary screen, AH1F cells, Alexa488-fibronectin fluorescence, plate reader; AH1F fibroblasts, overnight; inhibition, % at 12.6 µM; 0.086% of 350,000 active; AID 743247, 2014;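 active means mean inhibition across replicates of 30% or more, regardless of how many single replicates reach that level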
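Material: AH1F fibroblast monolayer depositing Alexa488-labelled fibronectin into matrix / Amount: 10000 AH1F cells per well / Signal: fluorescence 485/525 nm / Medium: DMEM, 2% serum / Compound: single dose, pinned / Incubation: 1 h cell adhesion before compound, then overnight fibronectin incubation / Reagent: Alexa488-FN, 24 nM final / Read-out: inhibition of fibronectin deposition signal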
Vif imaging = HIV Vif self-association inhibitors, primary screen, imaging, HEK293T, single point | HEK293T cells, Vif self-association by quenched fluorescence, 24 h | inhibition, % at 7.49 µM | 0.35% of 340,000 active; in the data active means inhibition above about 50%, passing the limit was not always enough
miR-122 sensor = miR-122 Renilla sensor signal increase in Huh7, primary screen, miR-122 inhibitor project, cell-based, single point, plate reader; Huh7 miR-122 Renilla luciferase sensor, 48 h; neutral wells = 0, positive control = 100; activation (reporter increase), % at 12.5 µM; 0.3% of 340,000 active;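 active means mean replicate activation score at least 90 and every replicate individually at or above 90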;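 further: higher luciferase means less miR-122 activity so hits act as miR-122 inhibitors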
S100A4 inh HTS = inhibitors of S100A4-myosin IIA peptide binding, primary screen, biochemical, fluorescence polarization, TAMRA-MyoIIA peptide; Protein S100-A4 (Homo sapiens), P26447; inhibition, % at 10.7 µM; AID 652163, 2013; 0.14% of 360,000 active;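 active means mean inhibition of at least 70% across replicates, with every replicate also reaching that level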
Target sequence (P26447 whole entry, looked up): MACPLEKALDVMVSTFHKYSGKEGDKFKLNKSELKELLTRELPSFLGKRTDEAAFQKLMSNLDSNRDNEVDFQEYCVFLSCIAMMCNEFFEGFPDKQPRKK
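System – human S100A4 monomer protein, biochemical binding assay · Buffer or medium – Calcium-containing HEPES buffer, pH 7.2 · Timing – 5 min between mix addition and reading · Also added – TAMRA-labelled myosin IIA heavy-chain peptide probe, 5 nM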
A number is an active result; i = inactive; nt = not tested or not shown.

SMILES	rRNA inh HTS	Env fusion inh	FN deposit inh	Vif imaging	miR-122 sensor	S100A4 inh HTS
C[C@H](CO)N1C[C@H](C)[C@@H](CN(C)C(=O)Nc2ccc(C(F)(F)F)cc2)Oc2ccc(NC(=O)CCCCCC(=O)Nc3ccccc3N)cc2CC1=O	i	i	nt	nt	i	nt
COc1ccc(NC(=O)Nc2ccc3c(c2)C(=O)N([C@H](C)CO)C[C@@H](C)[C@H](CN(C)S(=O)(=O)c2ccc(C)cc2)O3)cc1	i	i	nt	nt	i	i
CN1CCC=C(C(=O)N2c3ccccc3Sc3ccc(Cl)cc32)C1	-22	i	i	i	nt	i
COc1ccc2[nH]c3c4c(ccc3c2c1)C(=O)C=CC4=O	i	i	i	52	i	i
Cc1cc(Br)ccc1OCC(=O)NNC(=O)c1ccc(NC(=O)C2CC2)cc1	i	nt	nt	i	i	i
OCC1OC(n2cnc3c(/C=C(\O)c4ccccc4)ncnc32)C(O)C1O (stereo unspecified)	i	55.0	nt	i	i	i
C[C@@H]1CN([C@H](C)CO)C(=O)c2cc(NS(=O)(=O)c3cccs3)ccc2O[C@@H](C)CCCCO[C@@H]1CN(C)Cc1ccc(C(F)(F)F)cc1	i	i	nt	nt	i	i
COC(=O)[C@]12CCCCC=C1N(Cc1ccccc1)C(=O)[C@H](CC(=O)NCc1ccc(OC)c(OC)c1)C2	-20	i	nt	nt	nt	i
Cc1nc(SCc2nc3ccc(Cl)cc3[nH]2)c2oc3ccccc3c2n1	i	i	i	i	i	i
O=C(NCc1ccccn1)c1cc(-c2ccc(Br)cc2)nc2ccccc12	i	i	i	i	i	i
O=C(NNC(=O)c1ccc(NC(=O)c2ccccc2)cc1)c1ccc(F)cc1	i	i	nt	i	i	i
CC(C)(C)OC(=O)N1CCN(C(=O)c2ncn3c2c(=O)[nH]c2ccccc23)CC1	i	nt	i	i	i	i
COC(=O)C1CCCCN1C(=O)c1cc(COc2cccc3cccnc23)on1 (stereo unspecified)	i	i	i	nt	i	i
O=C(C[C@H]1CC[C@H]2[C@@H](COC[C@@H](O)CN2S(=O)(=O)c2cccc(Cl)c2)O1)N1CCCCC1	i	i	i	nt	i	i
Cc1c(CCOC(=O)CC23CC4CC(CC(C4)C2)C3)sc[n+]1CC(=O)c1ccc(Br)cc1	nt	61.4	i	i	i	nt
CCOC(=O)C1CCN(C2=NC(=O)/C(=C/c3ccc(Cl)cc3)S2)CC1	i	i	i	i	i	i
CCCN(Cc1ccccc1)C(=S)NC(=O)c1ccccc1[N+](=O)[O-]	-50.6	i	i	i	nt	i
COc1ncccc1C(=O)NC1CCCc2c1cnn2-c1ccc(C)c(C)c1 (stereo unspecified)	i	i	31	i	i	i
C[C@@H]1CN([C@H](C)CO)C(=O)c2cc(NS(=O)(=O)c3ccc(Cl)cc3)ccc2O[C@@H]1CN(C)S(=O)(=O)c1cn(C)cn1	i	nt	nt	nt	i	i
C[C@@H]1CN([C@@H](C)CO)C(=O)c2cc(NC(=O)CCN3CCOCC3)ccc2O[C@H]1CN(C)C(=O)Nc1cccc2ccccc12	i	i	nt	nt	i	i
COc1ccc(C(=O)NC(=S)NCc2cccnc2)cc1Cl	-21	i	i	i	i	i
CCCCc1c(-c2ccccc2)ncn1CCc1ccccc1OC	i	i	i	nt	nt	i
CO[C@@H](CN(C)C(=O)c1ccc2c(c1)OCO2)[C@@H](C)CN([C@H](C)CO)S(=O)(=O)c1ccc(F)cc1	i	nt	i	nt	nt	i
CO[C@H]1CN(C)C(=O)c2ccc(NC(C)=O)cc2OC[C@H](C)N(C(=O)CN2CCOCC2)C[C@H]1C	i	nt	i	nt	i	i
